In publication PMC8248128 (International Journal of Cancer, 2021):
Values joined by “and” are separate entries in the source; they are usually repeats but may differ in a detail not shown here. Equal values may be shown once.

Experiments:
[1] = 3 + 3 dose‐escalation: dose‐limiting toxicity; format: in vivo, human; details: patients with advanced cancer
Carboplatin = format: in vivo, human; details: Cycle 1 day 1, plasma ultrafiltrate, target AUC 4, N=21 (dose‐level 1‐4)
Method in brief: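 Platinum from carboplatin measured in plasma and plasma ultrafiltrate by ICPMS with iridium internal standard. Carboplatin was given as a 30-min IV infusion on Day 1, dosed by Calvert formula (Cockcroft-Gault GFR), alongside oral olaparib BID from Day 0. Blood (4 mL) was sampled 0.25, 0.5, 1, 2, 4, 6, 8, 10, 24 and 48 h post-infusion. AUC0-48 calculated.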

[2] = once per 21‐day cycle with olaparib capsules 400 mg BID Day 1 to 7; cited from earlier work
[3] = Olaparib pharmacokinetics in human plasma; format: in vivo; details: Cycle 1 day 0, dose‐level 3 (MTD), olaparib 75 mg tablets, N=6, plasma
[4] = tested on: PAR levels (balance of PARP and PARG activity) in peripheral blood mononuclear cells; test: Radiation‐enhanced‐PAR pharmacodynamic assay; format: in vivo, human; details: Day 8 vs before treatment, lowest dose‐level (25 mg olaparib BID), ex vivo 8 Gy
Method in brief: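 Venous blood (16 mL, mononuclear cell preparation citrate tubes) was drawn pre-dose Day 0 and Day 8 of cycle 1; olaparib BID from Day 0, carboplatin AUC 3 mg*min/mL IV Day 1 at this level. Three independent samples of 2 × 10⁶ PBMCs were irradiated ex vivo with 8 Gy on ice, then held 1 h on ice. PAR was quantified by HT-PARP in vivo pharmacodynamics Assay II (NCI protocol). Reduction = ([Day 0 − Day 8]/Day 0) × 100%.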

[5] = tablet 300 mg vs capsule 400 mg; cited from earlier work

Row | Structure (SMILES) | Maximum tolerable dose (MTD), carboplatin part (target AUC) ([1]; carboplatin d1/d22 with olaparib tablets 75 mg BID, two cycles) [mg·min/mL] | Carboplatin AUC0-48 (mean) (Carboplatin) | MTD, carboplatin part (target AUC) [2] [mg·min/mL] | Maximum tolerable dose (MTD), olaparib part ([1]; olaparib tablets continuously with carboplatin AUC 4 mg*min/mL d1/d22, two cycles) [mg BID] | Olaparib AUC0-12 (mean) [3] [ng·h/mL] | Relative reduction in PAR levels in PBMCs [4] | AUC of the tablet formulation (300 mg) higher than the capsule formulation (400 mg) [5] [%]
1 | N.N.O=C([O-])C1(C(=O)[O-])CCC1.[Pt+2] [carboplatin] | 4 | 5.10 mg·min/mL and 5.1 mg·min/mL and 5 mg·min/mL | 5 | – | – | – | –
2 | O=C(c1cc(Cc2n[nH]c(=O)c3ccccc23)ccc1F)N1CCN(C(=O)C2CC2)CC1 [olaparib] | – | – | – | 75 | 15500 | 97.5% ± 0.1% | 13
